The text below walks through data of ChEMBL document CHEMBL3580567 (J Med Chem, 2015).

SMILES strings stand for the structures. The source made the active and inactive calls. No cut-off for these calls is given here.

In assay [1] the target is T1, Melatonin receptor type 1B (Homo sapiens, UniProt P49286).
T1 sequence (P49286 whole entry): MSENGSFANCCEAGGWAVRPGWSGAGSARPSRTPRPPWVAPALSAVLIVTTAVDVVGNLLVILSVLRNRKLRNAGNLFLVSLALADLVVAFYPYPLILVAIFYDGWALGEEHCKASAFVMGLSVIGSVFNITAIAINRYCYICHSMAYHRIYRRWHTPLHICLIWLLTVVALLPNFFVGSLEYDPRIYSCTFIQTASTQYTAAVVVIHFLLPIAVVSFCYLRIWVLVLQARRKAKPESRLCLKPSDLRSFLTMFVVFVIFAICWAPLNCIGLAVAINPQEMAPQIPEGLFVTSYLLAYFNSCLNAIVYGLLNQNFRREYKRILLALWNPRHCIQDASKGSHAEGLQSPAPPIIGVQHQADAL
The assay can be described thus: Agonist activity at human melatonin receptor-2 transfected in CHO cell membranes after 1 hr by GTPgammaS binding assay. The class given is functional.

Assay [2] addresses T2, Melatonin receptor type 1A (Homo sapiens, UniProt P48039). The assay can be described thus: Agonist activity at human melatonin receptor-1 transfected in CHO cell membranes after 1 hr by GTPgammaS binding assay. The class given is functional.
Assay [3] concerns the target T3, 5-hydroxytryptamine receptor 1A (Homo sapiens) (UniProt P08908).
T3 sequence (whole entry): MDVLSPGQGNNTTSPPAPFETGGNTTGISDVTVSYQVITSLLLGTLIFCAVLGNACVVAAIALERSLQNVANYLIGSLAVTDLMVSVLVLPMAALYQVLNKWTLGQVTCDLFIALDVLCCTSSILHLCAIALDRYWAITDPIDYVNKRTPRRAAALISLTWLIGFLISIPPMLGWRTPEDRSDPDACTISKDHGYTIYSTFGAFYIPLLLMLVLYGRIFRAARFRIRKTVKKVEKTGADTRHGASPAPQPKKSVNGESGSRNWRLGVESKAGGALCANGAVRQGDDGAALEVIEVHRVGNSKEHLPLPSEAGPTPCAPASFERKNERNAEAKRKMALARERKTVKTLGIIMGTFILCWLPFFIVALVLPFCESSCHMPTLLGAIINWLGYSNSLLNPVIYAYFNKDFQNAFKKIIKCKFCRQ
The assay can be described thus: Binding affinity to 5HT-1A receptor (unknown origin) at 10 uM.

In assay [4] the target is Cannabinoid receptor 1 (Homo sapiens) (UniProt P21554). The assay can be described thus: Binding affinity to CB1 receptor (unknown origin) at 10 uM.
Chain of Cannabinoid receptor 1 (Homo sapiens) (P21554 whole entry): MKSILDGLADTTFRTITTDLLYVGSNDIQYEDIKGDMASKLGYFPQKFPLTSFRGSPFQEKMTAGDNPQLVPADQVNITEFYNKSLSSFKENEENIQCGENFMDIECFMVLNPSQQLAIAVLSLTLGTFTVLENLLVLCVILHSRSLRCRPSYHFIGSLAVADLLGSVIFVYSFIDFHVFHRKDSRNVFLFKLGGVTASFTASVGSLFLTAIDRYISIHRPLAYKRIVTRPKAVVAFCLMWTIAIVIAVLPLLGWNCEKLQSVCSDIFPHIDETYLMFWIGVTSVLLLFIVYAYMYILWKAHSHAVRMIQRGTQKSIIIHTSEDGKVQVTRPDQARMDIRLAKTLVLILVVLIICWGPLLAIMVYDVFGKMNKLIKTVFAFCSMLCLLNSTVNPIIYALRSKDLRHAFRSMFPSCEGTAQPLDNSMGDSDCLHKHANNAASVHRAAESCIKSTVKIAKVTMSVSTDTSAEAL
A short description of assay [5]: Induction of primary neuronal stem cell maturation derived from subgranular zone of dentate gyrus of Wistar rat hippocampus assessed as upregulation of MAP-2 expression at 10 uM incubated for 7 days by DAPI staining-based fluorescence microscopic analysis in presence of melatonin receptor antagonist luzindole. The class given is functional, tissue-based. Particulars: Primary neuron. Put shortly: (§1)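 Neurospheres came from the SGZ of the dentate gyrus of adult male Wistar rats (8-12 weeks). They were grown in DMEM/F12 with 10 ng/mL EGF, 10 ng/mL FGF and B27. After 3 days, cultures were treated with compounds for 7 days. They were then plated on poly-L-lysine coverslips for 48 h with serum and without growth factors. Cells were immunostained for TuJ1 and MAP-2 with DAPI nuclei. Positive cells were counted by fluorescence microscopy in five NS per condition over three independent experiments. Untreated cultures gave basal values.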

A short description of assay [6]: Induction of primary neuronal stem cell differentiation derived from subgranular zone of dentate gyrus of Wistar rat hippocampus assessed as upregulation of TuJ1 expression incubated for 7 days followed by 48 hrs incubation in presence of serum and absence of EGF by DAPI staining-based fluorescence microscopic analysis. The class given is functional, tissue-based. The note with it: Primary neuron. The method, boiled down: as §1

Assay [7] has as its target T2, Melatonin receptor type 1A. The assay can be described thus: Agonist activity at human melatonin receptor-1 transfected in CHO cell membranes after 1 hr by GTPgammaS binding assay relative to melatonin. The class given is functional. Put shortly:
(§2)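 CHO membranes (20 µg/mL) stably expressing human MT1 or MT2 in 20 mM HEPES pH 7.4, 100 mM NaCl, 3 µM GDP, 3 mM MgCl2, 20 µg/mL saponin. Incubated with 0.2 nM [35S]GTPγS for 1 h at rt, then filtered. Non-specific binding defined with 10 µM GTPγS. Seven concentrations in duplicate; EC50 and Emax fitted.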

The species named for another assay is Homo sapiens. The assay can be described thus: Selectivity ratio of Ki for human melatonin receptor-1 to Ki for human melatonin receptor-2.
The target in assay [8] is 5-hydroxytryptamine receptor 2A (Homo sapiens) (UniProt P28223). The assay can be described thus: Binding affinity to 5HT-2A receptor (unknown origin) at 10 uM.
Chain of 5-hydroxytryptamine receptor 2A (Homo sapiens) (P28223 whole entry): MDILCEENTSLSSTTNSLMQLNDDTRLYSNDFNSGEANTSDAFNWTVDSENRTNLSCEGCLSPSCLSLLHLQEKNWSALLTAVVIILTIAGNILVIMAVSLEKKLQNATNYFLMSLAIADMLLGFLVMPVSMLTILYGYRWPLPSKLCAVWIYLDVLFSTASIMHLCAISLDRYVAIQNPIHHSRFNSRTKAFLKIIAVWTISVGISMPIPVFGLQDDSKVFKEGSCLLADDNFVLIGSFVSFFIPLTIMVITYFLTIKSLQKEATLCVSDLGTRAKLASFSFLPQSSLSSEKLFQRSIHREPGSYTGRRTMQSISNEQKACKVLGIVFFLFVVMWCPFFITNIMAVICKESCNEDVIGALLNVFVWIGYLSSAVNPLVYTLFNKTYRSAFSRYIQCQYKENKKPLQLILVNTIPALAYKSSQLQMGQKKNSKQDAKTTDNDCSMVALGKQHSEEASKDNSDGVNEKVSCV
Assay [9] concerns the target T4, Retinoic acid receptor alpha (Homo sapiens) (UniProt P10276).
T4 sequence (whole entry): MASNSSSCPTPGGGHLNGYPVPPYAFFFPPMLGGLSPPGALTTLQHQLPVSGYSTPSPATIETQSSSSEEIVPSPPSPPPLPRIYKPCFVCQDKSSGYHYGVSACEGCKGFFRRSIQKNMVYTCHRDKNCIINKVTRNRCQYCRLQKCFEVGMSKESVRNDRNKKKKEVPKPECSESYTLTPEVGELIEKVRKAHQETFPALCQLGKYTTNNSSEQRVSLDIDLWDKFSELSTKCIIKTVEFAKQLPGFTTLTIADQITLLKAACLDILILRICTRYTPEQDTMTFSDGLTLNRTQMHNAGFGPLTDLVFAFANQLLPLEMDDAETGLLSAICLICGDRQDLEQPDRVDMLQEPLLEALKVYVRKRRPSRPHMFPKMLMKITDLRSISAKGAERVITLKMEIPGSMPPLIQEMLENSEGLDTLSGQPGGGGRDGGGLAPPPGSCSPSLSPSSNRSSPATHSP
The assay can be described thus: Binding affinity to RARalpha (unknown origin) at 10 uM.

In assay [10] the target is T2, Melatonin receptor type 1A. The assay can be described thus: Displacement of 2-[125I]-iodomelatonin from human melatonin receptor-1 transfected in CHO cell membranes after 120 mins.
Assay [11] in a line: Induction of primary neuronal stem cell differentiation derived from subgranular zone of dentate gyrus of Wistar rat hippocampus assessed as upregulation of TuJ1 expression at 10 uM incubated for 7 days followed by 48 hrs incubation in presence of serum and absence of EGF by DAPI staining-based fluorescence microscopic analysis in presence of melatonin receptor antagonist luzindole. The class given is functional. Particulars: Primary neuron. The method, boiled down: as §1

Assay [12] concerns the target T5, Melatonin receptor type 1B (Homo sapiens) (UniProt P49286).
T5 sequence (whole entry): T1 sequence (P49286 whole entry)
The assay can be described thus: Agonist activity at human melatonin receptor-2 transfected in CHO cell membranes after 1 hr by GTPgammaS binding assay relative to melatonin. The class given is functional. The method, boiled down:
as §2

Assay [13] deals with Sodium-dependent serotonin transporter (Homo sapiens) (UniProt P31645). The assay can be described thus: Binding affinity to SERT (unknown origin) at 10 uM.
Chain of Sodium-dependent serotonin transporter (Homo sapiens) (P31645 whole entry, looked up): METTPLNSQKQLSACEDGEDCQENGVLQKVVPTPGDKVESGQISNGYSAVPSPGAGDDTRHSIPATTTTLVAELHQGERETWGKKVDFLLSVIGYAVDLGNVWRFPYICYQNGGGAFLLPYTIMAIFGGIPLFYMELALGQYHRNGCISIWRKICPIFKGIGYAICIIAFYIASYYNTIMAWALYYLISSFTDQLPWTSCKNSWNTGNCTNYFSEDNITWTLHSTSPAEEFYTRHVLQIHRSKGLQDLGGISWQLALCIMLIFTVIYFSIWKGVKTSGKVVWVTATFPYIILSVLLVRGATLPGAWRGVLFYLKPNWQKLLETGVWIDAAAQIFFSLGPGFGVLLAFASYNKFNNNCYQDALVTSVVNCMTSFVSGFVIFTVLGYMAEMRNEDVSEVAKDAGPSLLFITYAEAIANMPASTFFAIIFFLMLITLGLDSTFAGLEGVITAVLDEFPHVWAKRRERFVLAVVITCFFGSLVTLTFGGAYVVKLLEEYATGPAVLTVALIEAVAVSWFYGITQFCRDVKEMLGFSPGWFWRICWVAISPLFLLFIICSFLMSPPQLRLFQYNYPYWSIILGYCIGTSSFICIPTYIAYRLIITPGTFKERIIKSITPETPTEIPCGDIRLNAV
In assay [14] the target is Cannabinoid receptor 2 (Homo sapiens) (UniProt P34972). The assay can be described thus: Binding affinity to CB2 receptor (unknown origin) at 10 uM.
Chain of Cannabinoid receptor 2 (Homo sapiens) (P34972 whole entry): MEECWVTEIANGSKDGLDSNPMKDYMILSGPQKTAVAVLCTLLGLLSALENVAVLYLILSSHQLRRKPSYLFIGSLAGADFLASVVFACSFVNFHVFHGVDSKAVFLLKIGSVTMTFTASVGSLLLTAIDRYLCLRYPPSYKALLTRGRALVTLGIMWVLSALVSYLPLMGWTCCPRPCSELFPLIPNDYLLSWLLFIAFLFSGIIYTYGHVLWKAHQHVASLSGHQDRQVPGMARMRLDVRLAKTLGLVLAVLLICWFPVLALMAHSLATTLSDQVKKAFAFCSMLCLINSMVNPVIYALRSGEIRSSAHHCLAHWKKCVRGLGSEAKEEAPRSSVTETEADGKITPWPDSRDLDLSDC
Assay [15] concerns the target Glycogen synthase kinase-3 beta (Homo sapiens) (UniProt P49841). The assay can be described thus: Binding affinity to GSK-3beta receptor (unknown origin) at 10 uM.
The target of assay [16] is T1, Melatonin receptor type 1B. The assay can be described thus: Displacement of 2-[125I]-iodomelatonin from human melatonin receptor-2 transfected in CHO cell membranes after 120 mins.
For assay [17], the target named is T1, Melatonin receptor type 1B. The assay can be described thus: Agonist activity at human recombinant melatonin receptor-2 expressed in CHO cells assessed as decrease of cAMP level after 10 mins by HTRF assay. The class given is functional, cell-based. Put shortly: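 Functional agonist profiling was done by CEREP on cells expressing human recombinant MT receptors. MT1 was read by cellular dielectric spectroscopy and MT2 by homogeneous time-resolved fluorescence. The protocols are those on the company website.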

T2 sequence (P48039 whole entry): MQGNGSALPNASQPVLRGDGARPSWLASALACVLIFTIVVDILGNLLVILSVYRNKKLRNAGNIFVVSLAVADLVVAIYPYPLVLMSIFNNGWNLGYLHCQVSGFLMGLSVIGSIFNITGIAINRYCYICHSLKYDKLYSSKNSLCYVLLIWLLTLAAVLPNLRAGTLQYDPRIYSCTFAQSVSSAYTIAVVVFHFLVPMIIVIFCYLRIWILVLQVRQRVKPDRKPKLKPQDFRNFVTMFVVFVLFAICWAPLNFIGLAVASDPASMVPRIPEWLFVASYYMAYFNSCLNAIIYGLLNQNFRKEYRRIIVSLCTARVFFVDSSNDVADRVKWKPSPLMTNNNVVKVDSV
Chain of Glycogen synthase kinase-3 beta (Homo sapiens) (P49841 whole entry, looked up): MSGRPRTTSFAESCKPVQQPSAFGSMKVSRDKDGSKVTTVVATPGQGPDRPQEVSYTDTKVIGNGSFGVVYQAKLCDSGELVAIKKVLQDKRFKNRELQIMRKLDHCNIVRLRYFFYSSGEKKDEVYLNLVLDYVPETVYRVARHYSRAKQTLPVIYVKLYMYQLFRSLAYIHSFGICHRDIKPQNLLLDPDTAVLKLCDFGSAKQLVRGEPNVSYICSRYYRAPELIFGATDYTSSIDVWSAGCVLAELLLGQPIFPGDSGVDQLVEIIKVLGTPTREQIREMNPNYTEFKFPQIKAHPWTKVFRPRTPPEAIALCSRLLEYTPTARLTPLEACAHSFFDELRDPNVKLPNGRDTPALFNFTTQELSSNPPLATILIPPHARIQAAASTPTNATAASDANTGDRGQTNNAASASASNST

As to `COc1ccc2[nH]cc(CCc3nnc(C)o3)c2c1`, the half-maximal effective concentration (EC50) in [1] came to 881 nM; in assay [2] it was 961 nM; in assay [17], 1600 nM. The outcome in assay [3], in assay [4], in [5], in assay [8], in assay [9] and in assay [11] was inactive. Also, the outcome in assay [13], in assay [14] and in assay [15] was inactive. In addition, in [6], the Activity entry was “Dose-dependent effect”. For the same compound, the Emax in [7] was 19%; in [12], 32%. The Ratio Ki in the assay listed under Homo sapiens turned out to be 3.6. For the same compound, the figures for the inhibitory constant (Ki) in assay [10] and in [16] were 709 nM and 190 nM, respectively.
